Assay results gathered from unrelated publications.
Lines come from different studies, so protocols differ.
Target: Ephrin type-A receptor 5 (EPHA5, Homo sapiens, UniProt P54756)

| Compound | assay | setting | endpoint | value |
| --- | --- | --- | --- | --- |
| Cn1cc(-c2cccc(N3CCc4c(sc5c4CC(C)(C)C5)C3=O)c2CO)cc(Nc2ccncn2)c1=O | enzyme activity, inhibitor | 1 µM | inhibition | 1% |
| Cn1cncc1[C@@](O)(COc1ccc(C#N)cc1-c1ccc(OC(F)(F)F)cc1)c1ccc(C#N)cc1 | cell-free assay, competition with immobilised ligand | 1 µM | remaining binding | 67% |
| C#Cc1n[nH]c2c(-c3cn([C@@H](C)c4ccccn4)c(=O)[nH]c3=O)cc(F)cc12 | enzyme activity, inhibitor | 0.1 µM | inhibition | 8.9% |
| CC(C)(C)c1cc(C=C(C#N)C#N)cc(Br)c1O | enzyme activity, inhibitor | 0.5 µM | remaining activity | 106% |
| Cn1cc(-c2cc(F)cc(N3CCn4c(cc5c4CCCC5)C3=O)c2CO)cc(Nc2ccc(N3CCN(C4COC4)CC3)cn2)c1=O | enzyme activity, inhibitor | 0.1 µM | inhibition | 11% |
| COc1cc(Nc2ncc(F)c(Nc3ccc4c(n3)NC(=O)C(C)(C)O4)n2)cc(OC)c1OC | binding, competition with immobilised ligand | 10 µM | inhibition | 64% |
| Cc1nn(C)cc1-c1nc2c(N3CCN(Cc4ccc(Cl)cc4)CC3)c(Cl)cnc2[nH]1 | binding, competition with immobilised ligand | 1 µM | remaining binding | 100% |
| O=c1[nH]c2ccccc2n1C1CCN(Cc2ccc(-c3[nH]c4cc5ncnc5cc4nc3-c3ccccc3)cc2)CC1 | cell-free assay | 0.5 µM | remaining signal | 102% |
| C#Cc1n[nH]c2c(-c3cn([C@@H](C)c4ccccc4)c(=O)[nH]c3=O)cc(F)cc12 | enzyme activity, inhibitor | 0.1 µM | inhibition | 5.4% |
| COc1ncccc1-c1cnn2ccc(N3CCN(C(=O)OC(C)C)CC3)nc12 | binding, competition with immobilised ligand | 1 µM | remaining binding | 100% |
